The source made the active and inactive calls. The calls are words filed in the database; no cut-off is given here.
Columns and labels:
[1] = system: Staphylococcus aureus; test: Antibacterial activity against Staphylococcus aureus ATCC 29213 after 16 to 20 hrs by broth microdilution method; assay type: functional
Method in brief: (§1)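 Broth microdilution per CLSI. Bacteria grown 4-6 h (about 10⁸ CFU/mL), then diluted to about 10⁶ CFU/mL. Medium: Mueller-Hinton broth, except Luria-Bertani broth for E. coli. Compounds in sterile water, twofold series 256-0.5 µg/mL, mixed 1:1 with inoculum, 37 °C for 16-20 h. MIC is the lowest concentration without visible growth. Duplicate wells; experiment repeated at least twice.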

[2] = system: Salmonella enterica; test: Antibacterial activity against Salmonella enterica ATCC 13076 after 16 to 20 hrs by broth microdilution method; assay type: functional; method in brief: as §1
[3] = system: Escherichia coli; test: Antibacterial activity against Escherichia coli ATCC 25922 after 16 to 20 hrs by broth microdilution method; assay type: functional; method in brief: as §1
[4] = Hemolytic activity in sheep RBC after 1 hr; assay type: ADME, cell-based, Ovis aries, Erythrocyte; details: sheep red blood cells (erythrocytes)
Method in brief: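 Sheep red blood cells (150 µL suspension) mixed with 50 µL of compound dilutions (5120-10 µg/mL), 1 h at 37 °C, then centrifuged. Supernatant read at 540 nm. Percent hemolysis calculated relative to RBC-only control (0%) and 0.1% Triton X-100 (100%).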

[5] = system: Enterococcus faecalis; test: Antibacterial activity against Enterococcus faecalis ATCC 29212 after 16 to 20 hrs by broth microdilution method; assay type: functional; method in brief: as §1
[6] = system: Staphylococcus aureus; test: Induction of inner membrane permeabilization in Staphylococcus aureus ATCC 29213 at 10 to 20 ug/ml measured every 2 mins for 12 mins by propidium iodide staining-based fluorescence assay; assay type: functional, organism-based
Method in brief: (§2)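 Mid-log cells (~10⁸ CFU/mL) were suspended in PBS (S. aureus) or HEPES/glucose/KCl (E. coli). They were preincubated with propidium iodide for 30 min (S. aureus) or 40 min (E. coli), and baseline fluorescence was read for 8 min. Compound was added to 20 µg/mL final, and fluorescence (ex 535/em 617 nm) was read every 2 min for 12 min.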

[7] = system: Staphylococcus aureus; test: Induction of cytoplasmic membrane depolarization in Staphylococcus aureus ATCC 29213 at 10 to 20 ug/ml measured every 2 mins for 12 mins by DiSC35 dye-based fluorescence assay; assay type: functional, organism-based
Method in brief: (§3)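 Mid-log cells (~10⁸ CFU/mL) were suspended in PBS (S. aureus) or HEPES/glucose/KCl with EDTA (E. coli). They were preloaded with DiSC3(5) for 30 min (S. aureus) or 40 min (E. coli), and baseline fluorescence was read for 8 min. Compound was added to 20 µg/mL final, and fluorescence (ex 622/em 670 nm) was read every 2 min for 12 min. Water served as control.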

[8] = system: Escherichia coli; test: Induction of inner membrane permeabilization in Escherichia coli ATCC 25922 at 10 to 20 ug/ml measured every 2 mins for 12 mins by propidium iodide staining-based fluorescence assay; assay type: functional, organism-based; method in brief: as §2
[9] = system: Escherichia coli; test: Induction of cytoplasmic membrane depolarization in Escherichia coli ATCC 25922 at 10 to 20 ug/ml measured every 2 mins for 12 mins by DiSC35 dye-based fluorescence assay; assay type: functional, organism-based; method in brief: as §3

| Compound | MIC [1] [µg/mL] | MIC [2] [µg/mL] | MIC [3] [µg/mL] | MIC [5] [µg/mL] | HC50 at 1 h [4] [µg/mL] | Activity [6] | Activity [7] | Activity [8] | Activity [9] |
| --- | --- | --- | --- | --- | --- | --- | --- | --- | --- |
| CCCC[N+](C)(C)CC(=O)Nc1ccc(C(=O)/C=C/c2ccccc2F)cc1.[Cl-] | 16 | 128 | 64 | 16 | 262 | – | – | – | – |
| CCCC[N+](C)(C)CC(=O)Nc1ccc(C(=O)/C=C/c2ccncc2)cc1.[Cl-] | 128 | > 128 | > 128 | 128 | > 500 | – | – | – | – |
| CCCCCCCC[N+](C)(C)CC(=O)Nc1ccc(C(=O)/C=C/c2cccc(F)c2)cc1.[Cl-] | 32 | > 128 | > 128 | 64 | 68 | – | – | – | – |
| CCCCCCCCCCCCCC[N+](C)(C)CC(=O)Nc1ccc(C(=O)/C=C/c2ccccc2F)cc1.[Cl-] | 8 | > 128 | > 128 | > 128 | 192 | – | – | – | – |
| CCCCCCCC[N+](C)(C)CC(=O)Nc1ccc(C(=O)/C=C/c2c(F)cccc2F)cc1.[Cl-] | 32 | 128 | 128 | 32 | 50 | – | – | – | – |
| CCCCCCCC[N+](C)(C)CC(=O)Nc1ccc(C(=O)/C=C/c2cc([N+](=O)[O-])ccc2OCC)cc1.[Cl-] | 8 | > 128 | > 128 | 2 | 102 | – | – | – | – |
| CCCC[N+](C)(C)CC(=O)Nc1ccc(C(=O)/C=C/c2cccs2)cc1.[Cl-] | 32 | 128 | 64 | 32 | 360 | – | – | – | – |
| CCCCCCCCCCCCCCCCCC[N+](C)(C)CC(=O)Nc1ccc(C(=O)/C=C/c2ccccc2F)cc1.[Cl-] | > 128 | > 128 | > 128 | > 128 | 444 | – | – | – | – |
| CCCCCCCC[N+](C)(C)CC(=O)Nc1cccc(C(=O)/C=C/c2cccs2)c1.[Cl-] | 2 | 16 | 16 | 4 | 249 | – | – | – | – |
| CCCCCCCCCCCC[N+](C)(C)CC(=O)Nc1ccc(C(=O)/C=C/c2ccccc2F)cc1.[Cl-] | 4 | 32 | 16 | 8 | 293 | – | – | – | – |

Continued, in another order:

| MIC [1] [µg/mL] | MIC [2] [µg/mL] | MIC [3] [µg/mL] | MIC [5] [µg/mL] | Compound | HC50 at 1 h [4] [µg/mL] | Activity [6] | Activity [7] | Activity [8] | Activity [9] |
| --- | --- | --- | --- | --- | --- | --- | --- | --- | --- |
| – | – | < 0.125 | – | C[C@@H](O)[C@H]1C(=O)N2C(C(=O)O)=C(S[C@@H]3CN[C@H](C(=O)N(C)C)C3)[C@H](C)[C@H]12 [MEROPENEM] | – | – | – | – | – |
| 4 | 32 | 16 | 8 | CCCCCCCC[N+](C)(C)CC(=O)Nc1ccc(C(=O)/C=C/c2ccncc2)cc1.[Cl-] | 200 | – | – | – | – |
| 4 | 32 | 16 | 8 | CCCCCCCC[N+](C)(C)CC(=O)Nc1ccc(C(=O)/C=C/c2cccc(Br)n2)cc1.[Cl-] | 363 | – | – | – | – |
| 2 | 16 | 16 | 4 | CCCCCCCC[N+](C)(C)CC(=O)Nc1ccc(C(=O)/C=C/c2ccc(C(C)(C)C)cc2)cc1.[Cl-] | 284 | – | – | – | – |
| 4 | 32 | 16 | 8 | CCCCCCCC[N+](C)(C)CC(=O)Nc1ccc(C(=O)/C=C/c2cccnc2)cc1.[Cl-] | 127 | – | – | – | – |
| 4 | 32 | 16 | 8 | CCCCCCCC[N+](C)(C)CC(=O)Nc1ccc(C(=O)/C=C/c2ccccn2)cc1.[Cl-] | 187 | – | – | – | – |
| 2 | 16 | 8 | 8 | CCCCCCCC[N+](C)(C)CC(=O)Nc1ccc(C(=O)/C=C/c2ncccc2F)cc1.[Cl-] | 83 | – | – | – | – |
| 0.5 | 8 | 2 | 2 | CCCCCCCC[N+](C)(C)CC(=O)Nc1ccc(C(=O)/C=C/c2cccc(F)c2F)cc1.[Cl-] | 56 | Active | Active | Active | Active |
